Reference: PMC11260088 (Proceedings of the National Academy of Sciences of the …, 2024)
Bridge positions count the residues as written; N and C are the ends. Square brackets hold non-standard residues; d marks the D form. Peptide text beside a SMILES is read from it. * marks the point of attachment. X1 = CC[C@H](C)CCCCC(=O)*; Dab = NCC[C@H](N)C(=O)O

Experiments:
B. subtilis 168 = assay: Membrane fluidity, DiIC12 staining; assay type: cell-based; settings: 5 × MIC, DiIC12, 0.3 mM ZnSO4, 30 °C, 0 to 60 min
How it was run: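 B. subtilis 168 overnight cultures were diluted 1:200 into LB containing 1% DMSO and 2 µg/mL DiIC12. At OD600 0.3 cells were washed in dye-free medium and given 0.3 mM ZnSO4, then treated at 5× MIC, with daptomycin as positive control. Incubation was at 30 °C and 850 rpm, sampling at 0–60 min for fluorescence microscopy on agarose slides. Representative of three independent experiments.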

E. faecium E2373 (vanA) = assay: MIC, broth microdilution; assay type: cell-based; settings: LB + 0.3 mM ZnSO4
How it was run: (§1)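 Strains from glycerol stocks were grown overnight on blood agar at 37 °C. Single colonies went into TSB and grew to OD600 0.5, then were diluted 100-fold in LB + 0.3 mM ZnSO4 to 10^6 CFU/mL. Two-fold serial dilutions of test compound were made in triplicate in the same medium and mixed 1:1 with inoculum. Plates ran 18 h at 37 °C at 600 rpm. MIC was the median of at least triplicates, read visually.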

[1] = test system: panel of E. faecium clinical isolates carrying the vanA vancomycin resistance gene; assay: MIC50 / MIC90 over the VRE panel; assay type: cell-based
E. faecium E155 (vanA) = assay: MIC, broth microdilution; assay type: cell-based, Enterococcus faecium
How it was run: as §1

E. faecium E1130 (vanA) = assay: MIC, broth microdilution; assay type: cell-based; settings: LB + 0.3 mM ZnSO4
How it was run: as §1

E. faecium E0506 (vanA) = assay: MIC, broth microdilution; assay type: cell-based; settings: LB + 0.3 mM ZnSO4
How it was run: as §1

E. faecium E6016 (vanA) = assay: MIC, broth microdilution; assay type: cell-based; settings: LB + 0.3 mM ZnSO4
How it was run: as §1

E. faecium E7312 (vanA) = assay: MIC, broth microdilution; assay type: cell-based; settings: LB + 0.3 mM ZnSO4
How it was run: as §1

E. faecium E0013 (vanA) = assay: MIC, broth microdilution; assay type: cell-based; settings: LB + 0.3 mM ZnSO4
How it was run: as §1

E. faecium E7413 (vanA) = assay: MIC, broth microdilution; assay type: cell-based; settings: LB + 0.3 mM ZnSO4
How it was run: as §1

E. faecium E1441 (vanA) = assay: MIC, broth microdilution; assay type: cell-based; settings: LB + 0.3 mM ZnSO4
How it was run: as §1

E. faecium E0745 (vanA) = assay: MIC, broth microdilution; assay type: cell-based; settings: LB + 0.3 mM ZnSO4
How it was run: as §1

E. faecium E1679 (vanA) = assay: MIC, broth microdilution; assay type: cell-based; settings: LB + 0.3 mM ZnSO4
How it was run: as §1

E. faecium E0072 (vanA) = assay: MIC, broth microdilution; assay type: cell-based; settings: LB + 0.3 mM ZnSO4
How it was run: as §1

E. faecium E0300 (vanA) = assay: MIC, broth microdilution; assay type: cell-based; settings: LB + 0.3 mM ZnSO4
How it was run: as §1

E. faecium E2297 (vanA) = assay: MIC, broth microdilution; assay type: cell-based; settings: LB + 0.3 mM ZnSO4
How it was run: as §1

E. faecium E0333 (vanA) = assay: MIC, broth microdilution; assay type: cell-based; settings: LB + 0.3 mM ZnSO4
How it was run: as §1

E. faecium E1763 (vanA) = assay: MIC, broth microdilution; assay type: cell-based; settings: LB + 0.3 mM ZnSO4
How it was run: as §1

E. faecium E0341 (vanA) = assay: MIC, broth microdilution; assay type: cell-based; settings: LB + 0.3 mM ZnSO4
How it was run: as §1

E. faecium E7319 (vanA) = assay: MIC, broth microdilution; assay type: cell-based; settings: LB + 0.3 mM ZnSO4
How it was run: as §1

E. faecium E0321 (vanA) = assay: MIC, broth microdilution; assay type: cell-based; settings: LB + 0.3 mM ZnSO4
How it was run: as §1

[2] = degradation product of bacitracin; cited from earlier work
E. coli ATCC 25922 = assay: MIC, broth microdilution; assay type: cell-based; settings: LB + 0.3 mM ZnSO4, 37 °C, 18 h, median of min. triplicates
How it was run: as §1

[3] = calculated over 19 vanA E. faecium clinical isolates, LB + 0.3 mM ZnSO4

**Q.** With Bacitracin as the compound, how does the “formation of regions of increased fluidity (RIF)” value (B. subtilis 168) read?
**A.** to a much lesser degree

**Q.** For `CN[C@H](CC(C)C)C(=O)N[C@H]1C(=O)N[C@@H](CC(N)=O)C(=O)N[C@H]2C(=O)N[C@H]3C(=O)N[C@H](C(=O)N[C@H](C(=O)O)c4cc(O)cc(O)c4-c4cc3ccc4O)[C@H](O)c3ccc(c(Cl)c3)Oc3cc2cc(c3O[C@@H]2O[C@H](CO)[C@@H](O)[C@H](O)[C@H]2O[C@H]2C[C@](C)(N)[C@H](O)[C@H](C)O2)Oc2ccc(cc2Cl)[C@H]1O` [Vancomycin], which “MIC E. faecium E2373 vanA” value (E. faecium E2373 (vanA)) is on record?
**A.** >64 mg/L

**Q.** And the “MIC for vancomycin, all strains of the vanA VRE selection” value ([1]; broader selection of VRE strains all carrying the vanA gene)?
**A.** ≥ 64 mg/L

**Q.** And the MIC50 [1, 3]?
**A.** >64 mg/L

**Q.** What about the MIC90 [1, 3] of the same compound?
**A.** >64 mg/L

**Q.** What about the “MIC E. faecium E155 vanA” value (E. faecium E155 (vanA); LB + 0.3 mM ZnSO4, 37 °C, 18 h, median of min. triplicates) of the same compound?
**A.** >64 mg/L

**Q.** What about the “MIC E. faecium E155 vanA” value (E. faecium E155 (vanA); Table 2, LB + 0.3 mM ZnSO4) of the same compound?
**A.** >64 mg/L

**Q.** And the “MIC E. faecium E1130 vanA” value (E. faecium E1130 (vanA))?
**A.** >64 mg/L

**Q.** And the “MIC E. faecium E0506 vanA” value (E. faecium E0506 (vanA))?
**A.** >64 mg/L

**Q.** And the “MIC E. faecium E6016 vanA” value (E. faecium E6016 (vanA))?
**A.** >64 mg/L

**Q.** What about the “MIC E. faecium E7312 vanA” value (E. faecium E7312 (vanA)) of the same compound?
**A.** >64 mg/L

**Q.** What about the “MIC E. faecium E0013 vanA” value (E. faecium E0013 (vanA)) of the same compound?
**A.** >64 mg/L

**Q.** What about the “MIC E. faecium E7413 vanA” value (E. faecium E7413 (vanA)) of the same compound?
**A.** >64 mg/L

**Q.** And the “MIC E. faecium E1441 vanA” value (E. faecium E1441 (vanA))?
**A.** >64 mg/L

**Q.** And the “MIC E. faecium E0745 vanA” value (E. faecium E0745 (vanA))?
**A.** >64 mg/L

**Q.** And the “MIC E. faecium E1679 vanA” value (E. faecium E1679 (vanA))?
**A.** >64 mg/L

**Q.** What about the “MIC E. faecium E0072 vanA” value (E. faecium E0072 (vanA)) of the same compound?
**A.** >64 mg/L

**Q.** What about the “MIC E. faecium E0300 vanA” value (E. faecium E0300 (vanA)) of the same compound?
**A.** >64 mg/L

**Q.** What about the “MIC E. faecium E2297 vanA” value (E. faecium E2297 (vanA)) of the same compound?
**A.** >64 mg/L

**Q.** What about the “MIC E. faecium E0333 vanA” value (E. faecium E0333 (vanA)) of the same compound?
**A.** >64 mg/L

**Q.** What about the “MIC E. faecium E1763 vanA” value (E. faecium E1763 (vanA)) of the same compound?
**A.** >64 mg/L

**Q.** What about the “MIC E. faecium E0341 vanA” value (E. faecium E0341 (vanA)) of the same compound?
**A.** >64 mg/L

**Q.** What about the “MIC E. faecium E7319 vanA” value (E. faecium E7319 (vanA)) of the same compound?
**A.** >64 mg/L

**Q.** What about the “MIC E. faecium E0321 vanA” value (E. faecium E0321 (vanA)) of the same compound?
**A.** >64 mg/L

**Q.** With Bacitracin F as the compound, how does the nephrotoxicity [2] read?
**A.** nephrotoxic

**Q.** For `CC[C@H](C)CCCCC(=O)N[C@@H](CCN)C(=O)N[C@H](C(=O)N[C@@H](CCN)C(=O)N[C@H]1CCNC(=O)[C@H]([C@@H](C)O)NC(=O)[C@H](CCN)NC(=O)[C@H](CCN)NC(=O)[C@H](CC(C)C)NC(=O)[C@@H](Cc2ccccc2)NC(=O)[C@H](CCN)NC1=O)[C@@H](C)O` [Polymyxin B] (X1-[Dab]T[Dab][Dab][Dab][dF]L[Dab][Dab]T; lactam 4-C (inferred); N-terminus assumed), which “MIC E. coli ATCC 25922” value (E. coli ATCC 25922) is on record?
**A.** 2 mg/L
